Laboratory results as given in ChEMBL document CHEMBL4732233, “Faropenem reacts with serine and metallo-β-lactamases to give multiple products” (Eur J Med Chem, 2021).

Legend:
[1] = Drug metabolism assessed as VIM-1 (unknown origin)-mediated compound hydrolysis by measuring (R)-2-((1S,2R)-1-carboxy-2-hydroxypropyl)-5-(4-hydroxybutylidene)-2,5-dihydrothiazole-4-carboxylic acid formation at 5 mM incubated for 5 mins by 1H-NMR based analysis; assay type: ADME; conditions: bacteria, 5000 µM
[2] = Drug metabolism assessed as OXA-48 (unknown origin)-mediated compound hydrolysis by measuring (S)-2-((1S,2R)-1-carboxy-2-hydroxypropyl)-5-((R)-tetrahydrofuran-2-yl)-2,3-dihydrothiazole-4-carboxylic acid formation at 5 mM incubated for 55 mins by 1H-NMR based analysis; assay type: ADME; conditions: bacteria, 5000 µM
Method in brief: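 Reaction of OXA-48 (5 μM) with 5 mM faropenem for 55 min in 50 mM sodium phosphate pH 7.5, 10% (v/v) D2O. Products assigned from methyl group resonances in 700 MHz 1H NMR spectra.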

Bacteria [3] = test system: Bacteria
Bacteria [4] = test system: Bacteria; remark: listed apart in the source
[5] = Drug metabolism assessed as VIM-2 (unknown origin)-mediated compound hydrolysis by measuring (R)-2-((1S,2R)-1-carboxy-2-hydroxypropyl)-5-((R)-tetrahydrofuran-2-yl)-2,3-dihydrothiazole-4-carboxylic acid formation at 5 mM incubated for 5 mins by 1H-NMR based analysis; assay type: ADME; conditions: bacteria, 5000 µM
[6] = Drug metabolism assessed as L1 (unknown origin)-mediated compound hydrolysis by measuring (S)-2-((1S,2R)-1-carboxy-2-hydroxypropyl)-5-(4-hydroxybutylidene)-2,5-dihydrothiazole-4-carboxylic acid formation at 5 mM incubated for 5 mins by 1H-NMR based analysis; assay type: ADME; conditions: bacteria, 5000 µM
Method in brief: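 L1 enzyme (125 nM) reacted with 5 mM faropenem for 5 min in 50 mM sodium phosphate pH 7.5 containing 10% (v/v) D2O. Product species assigned by 1H NMR (700 MHz) methyl resonances.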

[7] = Drug metabolism assessed as NDM-1 (unknown origin)-mediated compound hydrolysis by measuring (R)-2-((1S,2R)-1-carboxy-2-hydroxypropyl)-5-(4-hydroxybutylidene)-2,5-dihydrothiazole-4-carboxylic acid formation at 5 mM incubated for 5 mins by 1H-NMR based analysis; assay type: ADME; conditions: bacteria, 5000 µM
Method in brief: (§1)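 NDM-1 used at 5 μM with 5 mM faropenem, 5 min incubation, in 50 mM sodium phosphate, pH 7.5, 10% (v/v) D2O. Degradation products monitored by 700 MHz 1H NMR via methyl group signals.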

Bacteria [8] = test system: Bacteria; remark: listed apart in the source
[9] = Drug metabolism assessed as VIM-1 (unknown origin)-mediated compound hydrolysis by measuring (R)-2-((1S,2R)-1-carboxy-2-hydroxypropyl)-5-((R)-tetrahydrofuran-2-yl)-2,3-dihydrothiazole-4-carboxylic acid formation at 5 mM incubated for 5 mins by 1H-NMR based analysis; assay type: ADME; conditions: bacteria, 5000 µM
[10] = Drug metabolism assessed as OXA10 (unknown origin)-mediated compound hydrolysis by measuring (R)-2-((1S,2R)-1-carboxy-2-hydroxypropyl)-5-(4-hydroxybutylidene)-2,5-dihydrothiazole-4-carboxylic acid formation at 5 mM incubated for 16 hrs by 1H-NMR based analysis; assay type: ADME; conditions: bacteria, 5000 µM
Method in brief: (§2)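 OXA-10 at 5 μM with 5 mM faropenem, incubated 16 h in 50 mM sodium phosphate, pH 7.5, 10% (v/v) D2O. Product formation read by 1H NMR (700 MHz) methyl group resonances.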

Bradyrhizobium japonicum = conditions: USDA110
[11] = Drug metabolism assessed as NDM-1 (unknown origin)-mediated compound hydrolysis by measuring (S)-2-((1S,2R)-1-carboxy-2-hydroxypropyl)-5-((R)-tetrahydrofuran-2-yl)-2,3-dihydrothiazole-4-carboxylic acid formation at 5 mM incubated for 5 mins by 1H-NMR based analysis; assay type: ADME; conditions: bacteria, 5000 µM; method in brief: as §1
[12] = test system: Mycobacterium tuberculosis H37Rv
[13] = test system: Mycobacterium tuberculosis H37Rv; remark: listed apart in the source
[14] = test system: Mycobacterium tuberculosis H37Rv; remark: listed apart in the source
[15] = Drug metabolism assessed as OXA-23 (unknown origin)-mediated compound hydrolysis by measuring (S)-2-((1S,2R)-1-carboxy-2-hydroxypropyl)-5-((R)-tetrahydrofuran-2-yl)-2,3-dihydrothiazole-4-carboxylic acid formation at 2 mM incubated for 15 mins by 1H-NMR based analysis; assay type: ADME; conditions: bacteria, 0.25 h, 2000 µM
Bacteria [16] = test system: Bacteria; remark: listed apart in the source
[17] = Drug metabolism assessed as KPC-2 (unknown origin)-mediated compound hydrolysis by measuring (S)-2-((1S,2R)-1-carboxy-2-hydroxypropyl)-5-(4-hydroxybutylidene)-2,5-dihydrothiazole-4-carboxylic acid formation at 5 mM incubated for 72 mins by 1H-NMR based analysis; assay type: ADME; conditions: bacteria, 1.2 h, 5000 µM
Bacteria [18] = test system: Bacteria; remark: listed apart in the source
[19] = Drug metabolism assessed as VIM-1 (unknown origin)-mediated compound hydrolysis by measuring (2R)-2-((1S,2R)-1-carboxy-2-hydroxypropyl)-5-((R)-tetrahydrofuran-2-yl)-2,5-dihydrothiazole-4-carboxylic acid formation at 5 mM incubated for 5 mins by 1H-NMR based analysis; assay type: ADME; conditions: bacteria, 5000 µM
Bacteria [20] = test system: Bacteria; remark: listed apart in the source
[21] = Drug metabolism assessed as OXA-23 (unknown origin)-mediated compound hydrolysis by measuring (S)-2-((1S,2R)-1-carboxy-2-hydroxypropyl)-5-(4-hydroxybutylidene)-2,5-dihydrothiazole-4-carboxylic acid formation at 2 mM incubated for 15 mins by 1H-NMR based analysis; assay type: ADME; conditions: bacteria, 0.25 h, 2000 µM
[22] = Drug metabolism assessed as KPC-2 (unknown origin)-mediated compound hydrolysis by measuring (S)-2-((1S,2R)-1-carboxy-2-hydroxypropyl)-5-((R)-tetrahydrofuran-2-yl)-2,3-dihydrothiazole-4-carboxylic acid formation at 5 mM incubated for 72 mins by 1H-NMR based analysis; assay type: ADME; conditions: bacteria, 1.2 h, 5000 µM
[23] = Drug metabolism assessed as NDM-1 (unknown origin)-mediated compound hydrolysis by measuring (R)-2-((1S,2R)-1-carboxy-2-hydroxypropyl)-5-((R)-tetrahydrofuran-2-yl)-2,3-dihydrothiazole-4-carboxylic acid formation at 5 mM incubated for 5 mins by 1H-NMR based analysis; assay type: ADME; conditions: bacteria, 5000 µM; method in brief: as §1
[24] = Drug metabolism assessed as OXA10 (unknown origin)-mediated compound hydrolysis by measuring (S)-2-((1S,2R)-1-carboxy-2-hydroxypropyl)-5-(4-hydroxybutylidene)-2,5-dihydrothiazole-4-carboxylic acid formation at 5 mM incubated for 16 hrs by 1H-NMR based analysis; assay type: ADME; conditions: bacteria, 5000 µM; method in brief: as §2

Structure (SMILES): C[C@@H](O)[C@H]1C(=O)N2C(C(=O)O)=C([C@H]3CCCO3)S[C@H]12 [FAROPENEM]
- Drug metabolism [1]: Metabolite_Detected
- Drug metabolism [2]: Metabolite_Detected
- kcat/Km (Bacteria [3]): 7.17e+06 M⁻¹ s⁻¹
- Km (Bacteria [4]): 36.3 µM
- Drug metabolism [5]: Metabolite_Detected
- Drug metabolism [6]: Metabolite_Detected
- Drug metabolism [7]: Metabolite_Detected
- kcat (Bacteria [8]): 3.71 s⁻¹
- Drug metabolism [9]: Metabolite_Detected
- Drug metabolism [10]: Metabolite_Detected
- kcat (Bradyrhizobium japonicum): 2 s⁻¹
- Drug metabolism [11]: Metabolite_Detected
- kcat [12]: 0.91 s⁻¹
- Km [13]: 23 µM
- kcat/Km [14]: 40000 M⁻¹ s⁻¹
- Drug metabolism [15]: Metabolite_Detected
- kcat (Bacteria [16]): 43.7 s⁻¹
- Drug metabolism [17]: Metabolite_Detected
- Km (Klebsiella pneumoniae): 99 µM
- Km (Bacteria [18]): 5.11 µM
- Drug metabolism [19]: Metabolite_Detected
- Km (Bacteria [20]): 16.6 µM
- Drug metabolism [21]: Metabolite_Detected
- Drug metabolism [22]: Metabolite_Detected
- Drug metabolism [23]: Metabolite_Detected
- Drug metabolism [24]: Metabolite_Detected
